Source: publication PMC4153963 (Drugs in R&D, 2014)
Entries after “also recorded” stand apart in the source; their conditions may differ. Like-named read-outs stand apart in the source and are kept apart here. One block for each molecule: values may come before it.

Experiments:
[1] = cited from earlier work
[2] = molecular target: cytochrome P450 (CYP) 2C19 (Homo sapiens, UniProt P33261); assay: Drug-drug interaction of IPE with omeprazole, a CYP2C19 substrate; format: in vivo, human (healthy adult subjects); settings: IPE 4 g/day at steady state, omeprazole 40 mg/day
Sequence of cytochrome P450 (CYP) 2C19 (P33261 whole entry): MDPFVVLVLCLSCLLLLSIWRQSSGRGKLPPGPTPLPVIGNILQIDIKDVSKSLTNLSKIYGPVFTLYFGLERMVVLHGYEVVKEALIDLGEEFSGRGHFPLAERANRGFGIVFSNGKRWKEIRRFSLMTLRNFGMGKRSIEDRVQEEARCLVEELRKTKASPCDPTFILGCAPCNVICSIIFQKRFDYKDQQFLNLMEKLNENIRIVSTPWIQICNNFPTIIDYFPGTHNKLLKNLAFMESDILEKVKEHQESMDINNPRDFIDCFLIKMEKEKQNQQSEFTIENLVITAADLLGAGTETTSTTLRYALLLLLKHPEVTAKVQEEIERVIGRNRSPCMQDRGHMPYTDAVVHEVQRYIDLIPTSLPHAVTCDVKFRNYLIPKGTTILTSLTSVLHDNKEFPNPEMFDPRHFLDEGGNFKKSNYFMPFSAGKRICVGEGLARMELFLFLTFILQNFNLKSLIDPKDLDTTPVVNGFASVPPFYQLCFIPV

[3] = Safety assessments; format: in vivo, human (healthy adult subjects); settings: healthy subjects
Summary of the method: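 Open-label single-centre phase I crossover, healthy adults. Oral H+/K+ ATPase inhibitor 40-mg delayed-release capsule once daily, 1 h before breakfast, days 1–7 and 19–25. Omega-3 ethyl ester 4 g/day as two 1-g capsules twice daily with or after meals, days 12–29. Monitored adverse events, chemistry, hematology, urinalysis, blood pressure, heart rate, respiratory rate, oral temperature and physical examinations.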

[4] = system: CYP3A4; settings: IPE 4 g/day; cited from earlier work
[5] = system: CYP2C8; settings: IPE 4 g/day; cited from earlier work
[6] = system: CYP2C9; settings: IPE 4 g/day; cited from earlier work
[7] = system: serum TG levels; settings: IPE 4 g/day, MARINE and ANCHOR studies; cited from earlier work
[8] = format: in vivo, human (healthy adult subjects); settings: for K el: omeprazole 40 mg/day, mean (SD), n = 28
[9] = healthy subjects; cited from earlier work

Compound: CC/C=C\C/C=C\C/C=C\C/C=C\C/C=C\CCCC(=O)O [EPA, eicosapentaenoic acid]
Unesterified fraction of total EPA in plasma [1]: < 1%
Time to peak plasma concentrations of EPA ([1]; following oral dosing of IPE): approximately 5 h

Compound: CC/C=C\C/C=C\C/C=C\C/C=C\C/C=C\CCCC(=O)OCC [IPE, eicosapentaenoic acid ethyl ester]
Effect of IPE on AUC0–24 and C max of omeprazole (CYP2C19 substrate) [2]: did not significantly change; also recorded: did not inhibit
Safety and tolerability of co-administration of IPE with omeprazole ([3]; IPE 4 g/day with omeprazole 40 mg/day): safe and well tolerated
Effect of IPE on AUC or C max of atorvastatin (CYP3A4 substrate) [4]: did not display a significant effect
Effect of IPE on AUC or C max of rosiglitazone (CYP2C8 substrate) [5]: did not display a significant effect
Effect of IPE on AUC or C max of warfarin (CYP2C9 substrate) [6]: did not display a significant effect
Effect on LDL-C levels [7]: without significantly increasing
Effect on serum TG levels [7]: significantly reduce

AUC(0-t) ([8]; human, plasma, po, 40 mg/day): 3610 ng·h/mL
K el ([8]; with icosapent ethyl 4 g/day (day 25)): 0.62 (0.26) L/h
K el ([8]; without IPE (day 7)): 0.56 (0.22) L/h
Compound: COc1ccc2[nH]c([S+]([O-])Cc3ncc(C)c(OC)c3C)nc2c1 (centres unmarked) [Omeprazole]
Tolerability of omeprazole alone ([3]; omeprazole 40 mg/day): well tolerated
Elimination half-life [9]: 30 to 60 min
